High-throughput results as filed in PubChem BioAssay.
Sampled rows, rich in hits. Any-hit rate of the full collection: about 2.3%.
TRPC4 act: activators of mouse TRPC4 channel. hit rate 0.49% among 310,000. AID 2237. B-score at 10 µM. HEK293 TRPC4beta/mu-opioid, Fluo4 calcium fluorescence; hits give high values;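 active means B-score above 5 SD of library B-scores, and initial fluorescence ratio not above library mean plus 5 SD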;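 further: positive B-score marks a calcium rise read as TRPC4 activation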
Target sequence (Q9QUQ5 whole entry, looked up): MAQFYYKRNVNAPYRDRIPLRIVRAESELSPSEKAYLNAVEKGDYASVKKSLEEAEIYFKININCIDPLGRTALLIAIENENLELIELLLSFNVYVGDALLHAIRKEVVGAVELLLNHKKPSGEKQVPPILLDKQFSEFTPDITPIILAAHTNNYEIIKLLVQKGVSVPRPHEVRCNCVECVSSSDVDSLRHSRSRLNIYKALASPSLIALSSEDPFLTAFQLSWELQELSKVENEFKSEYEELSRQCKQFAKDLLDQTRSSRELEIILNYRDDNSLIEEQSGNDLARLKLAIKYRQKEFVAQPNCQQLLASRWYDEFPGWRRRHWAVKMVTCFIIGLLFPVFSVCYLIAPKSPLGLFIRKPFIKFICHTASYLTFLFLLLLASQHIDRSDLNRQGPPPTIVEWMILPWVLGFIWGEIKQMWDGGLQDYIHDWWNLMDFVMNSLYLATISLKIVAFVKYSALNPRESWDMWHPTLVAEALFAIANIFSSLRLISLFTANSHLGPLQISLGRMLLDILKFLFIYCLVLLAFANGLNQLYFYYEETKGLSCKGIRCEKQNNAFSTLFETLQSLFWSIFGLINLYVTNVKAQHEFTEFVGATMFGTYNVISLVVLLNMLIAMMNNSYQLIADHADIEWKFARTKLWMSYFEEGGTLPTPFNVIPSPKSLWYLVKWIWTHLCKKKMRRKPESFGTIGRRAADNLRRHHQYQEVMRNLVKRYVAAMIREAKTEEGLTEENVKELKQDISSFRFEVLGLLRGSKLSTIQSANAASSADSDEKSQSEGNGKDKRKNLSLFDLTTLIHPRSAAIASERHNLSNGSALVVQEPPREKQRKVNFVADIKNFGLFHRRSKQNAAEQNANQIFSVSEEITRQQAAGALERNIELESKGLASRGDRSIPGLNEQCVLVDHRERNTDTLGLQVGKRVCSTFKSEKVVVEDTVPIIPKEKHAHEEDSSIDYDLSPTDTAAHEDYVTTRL
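System – HEK293 cells stably co-expressing mouse TRPC4beta and mu-opioid receptor · Signal – Fluo4 calcium-sensitive dye fluorescence, kinetic, 1 Hz baseline · Benchmarks – buffer (low) and maximal DAMGO (high) · Read-out – B score of integrated fluorescence ratio per well · Incubation – dye loading 45 min room temperature, 110 s kinetic read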
TRPC4 inh: inhibitors of mouse TRPC4 channel. HEK293 TRPC4beta/mu-opioid, DAMGO-evoked Fluo4 calcium flux; hits give low values. hit rate 0.39% among 300,000. Q9QUQ5. B-score at 10 µM;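 active means B-score over 3 SD under the library average, no early fluorescence shift, positive overall ratio signal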
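Assay system: HEK293 cells with stable TRPC4beta plus mu-opioid receptor expression. Dosing: single dose. Measured by: Fluo4 Ca2+ flux fluorescence. Also added: DAMGO in two steps, submaximal then maximal. Read-out: B score from integrated Fluo4 fluorescence ratio.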
TRPC6 activator: activators of mouse TRPC6 channel. AID 2550. HEK293-TRPC6 membrane potential dye fluorescence; hits give high values. B-score at 10 µM. hit rate 0.13% among 310,000;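 active means B-score of the integrated fluorescence ratio above library mean plus 3 SD, and starting fluorescence ratio within library mean plus 5 SD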;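 further: higher score means more depolarization so channel activation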
TRPC6 inh: mouse TRPC6 channel inhibition; Q61143; B-score at 10 µM; hit rate 1.1% among 310,000; HEK293-TRPC6, membrane potential dye, ACh-evoked depolarization; hits give low values;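 active means B-score under library mean minus 3 SD, initial fluorescence not abnormally high, positive integrated signal ratio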;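 further: B-score derived from integrated fluorescence ratio over the kinetic read; more negative B-score means stronger inhibition of depolarization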
TRPC4 PAM: TRPC4 (mouse) allosteric potentiation. Q9QUQ5. HEK293 TRPC4beta/mu-opioid, DAMGO EC20, Fluo-4 Ca2+ flux; hits give high values. B-score at 10 µM. hit rate 0.42% among 310,000;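 active means B-score of calcium response area above 5 SD of library B-scores, with initial fluorescence ratio within 5 SD of library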;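 further: B-score of integrated fluorescence ratio over time as area under calcium response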
TRPC4 sel inh 2: second check of whether TRPC6 inhibitors also affect mouse TRPC4 | hit rate 42% among 920 | AID 2776 | shares compounds with TRPC6 inh | inhibition, % at 10 µM | HEK293 TRPC4/MOR, membrane potential dye fluorescence; channel activated by saturating DAMGO dose;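 active means compounds whose fluorescence signal differed from control wells by over 3 SD, either direction, in both duplicate plates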
TRPC4 spec: mouse TRPC4 off-target activity of TRPC6 inhibitors. activity change, negative = inhibition, % at 10 µM. HEK293 TRPC4/mu-opioid, membrane potential fluorescence. shares compounds with TRPC6 inh. hit rate 61% among 920;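 active means rise or fall in signal beyond 3 SD of buffer-only wells in both replicate plates, either sign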;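 further: integrated kinetic ratio of fluorescence range over baseline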
HEK293 MPD ctr 2-1: second check of TRPC6 inhibitor effects in parental HEK293 cells | shares compounds with TRPC6 inh | parental HEK293 membrane potential dye fluorescence; maximal acetylcholine challenge after compound addition | signal change vs control, % at 10 µM | hit rate 31% among 920;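 active means membrane potential signal moving either way by over 3 SD of the maximum-effect control, in both duplicate plates, meaning non-specific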
HEK293 MPD ctr-1: parental HEK293 nonspecific activity of TRPC6 inhibitors; shares compounds with TRPC6 inh; parental HEK293 membrane potential dye fluorescence; membrane potential signal change, % at 10 µM; hit rate 60% among 920; AID 2780;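 active means membrane potential signal shifting up or down by more than 3 SD of buffer-only wells, on both duplicate plates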
HEK293 MPD ctr-2: checks TRPC6 modulator effects in parental HEK293 cells; membrane potential dye fluorescence; shares compounds with TRPC6 inh; hit rate 51% among 2,400; membrane potential signal change, % at 10 µM;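 active means membrane potential signal moves up or down beyond 5 SD from buffer-only wells, on both duplicate plates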
HEK293 MPD ctr 2-2: second check of TRPC6 modulator effects in parental HEK293 cells; shares compounds with TRPC6 inh; membrane potential dye fluorescence; after compound, maximal acetylcholine stimulation; inhibition, % at 10 µM; hit rate 14% among 2,400; AID 488926;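 active means membrane potential signal drops by more than 5 SD from the mean control signal, in both duplicate plates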;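 further: plate controls were acetylcholine ECmax control wells for no effect and buffer only wells for full effect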
TRPC4/MOR mod: mouse TRPC4 off-target activity of TRPC6 modulators. HEK293 TRPC4/mu-opioid, membrane potential fluorescence. percent change from control (negative = decrease, positive = increase), % at 10 µM. hit rate 69% among 2,400. shares compounds with TRPC6 inh;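 active means membrane potential signal moved up or down beyond 5 SD of buffer control wells, in both duplicate plates, actives on both sides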;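 further: plate controls were assay buffer wells for no effect and DAMGO maximal-effect wells for full effect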
TRPC4/MOR inh 2: second selectivity test of TRPC6 modulators against mouse TRPC4; AID 488928; inhibition, % at 10 µM; shares compounds with TRPC6 inh; HEK293 TRPC4/mu-opioid, membrane potential dye fluorescence; stimulated with maximal-effect DAMGO; hit rate 55% among 2,400;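 active means drop in membrane potential signal beyond 5 SD of the control wells in both duplicate plates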;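 further: TRPC4 counter screen for TRPC6 hits run under conditions tuned for TRPC6 not TRPC4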
TRPC6 inh conf: confirmation of mouse TRPC6 inhibitors. shares compounds with TRPC6 inh. HEK293-TRPC6, membrane potential dye, ACh-evoked depolarization. inhibition, % at 10 µM. hit rate 43% among 3,300. AID 488960;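 active means fluorescence ratio falls more than 5 SD below the full-stimulation control mean, in both duplicate runs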;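 further: integrated fluorescence ratio of peak minus minimum over baseline after agonist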
TRPC6 act conf: confirmation of mouse TRPC6 activators | activation, % at 10 µM | HEK293-TRPC6 membrane potential dye fluorescence, FDSS | AID 488961 | hit rate 11% among 2,800 | shares compounds with TRPC6 inh;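 active means ratio signal rise beyond 5 SD above unstimulated control wells' mean, seen in both duplicate runs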;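 further: plate controls were buffer EC0 wells for no effect and acetylcholine ECmax response for full effect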
Active calls of the source: *; i = inactive; x = no result shown; + = active, no number.

SMILES | TRPC4 act | TRPC4 inh | TRPC6 activator | TRPC6 inh | TRPC4 PAM | HEK293 MPD ctr-2 | HEK293 MPD ctr 2-2 | TRPC4/MOR mod | TRPC4/MOR inh 2 | TRPC6 inh conf | TRPC6 act conf | others
Cc1cc(C(=O)N/N=C/c2cc(N=Nc3ccccc3)ccc2O)n[nH]1 | i | i | i | -5.9* | i | i | i | i | i | i | i
Cc1ccc(Nc2c(-c3ccc(N4CCOCC4)cc3)nc3ncccn23)cc1C | i | i | i | -6.1* | i | i | i | -26%* | 80%* | i | i
O=C(Nc1ccc(C2=NCCN2)cc1)c1ccc(C(=O)Nc2ccc(C3=NCCN3)cc2)c(Cl)c1 | i | i | 16* | i | i | 307%* | i | 54%* | i | i | 154%*
Cc1ccc(C(=O)c2c3ccc(C(F)(F)F)cc3[n+]([O-])n2CCCN)cc1 | i | i | i | -8.1* | i | x | x | x | x | 76%* | i | TRPC4 sel inh 2=50%*;TRPC4 spec=-12%*;HEK293 MPD ctr 2-1=i;HEK293 MPD ctr-1=-158%*
OCCN(CC#CCn1c2ccccc2c2ccccc21)CCO | i | i | i | i | i | x | x | x | x | x | x
CCOC(=O)c1ccc(NC(=O)NCCc2cnc[nH]2)cc1 | 175* | i | i | -6.8* | i | x | x | x | x | i | i | TRPC4 sel inh 2=69%*;TRPC4 spec=64%*;HEK293 MPD ctr 2-1=i;HEK293 MPD ctr-1=i
Cn1c(=O)[nH]c(=O)c2c1nc(N1CCCCC1)n2C/C=N/Nc1ccc(C(=O)O)cc1 | i | i | i | i | i | x | x | x | x | x | x
COc1cccc(OCc2cc(C(=O)N(C)Cc3nc4ccccc4[nH]3)no2)c1 | i | i | i | i | i | x | x | x | x | x | x
COc1ccccc1/C=C/C=C1N=C(/C=C/c2ccc(Cl)cc2)OC/1=O | i | i | i | -5.9* | i | 554%* | i | 32%* | i | i | x
COc1ccccc1-n1c(=S)[nH]c2c(sc(=S)n2-c2ccccc2C)c1=O | i | i | i | i | i | x | x | x | x | x | x
CCOC(=O)CSc1nc(C2CC2)nc2ccccc12 | i | i | i | i | i | x | x | x | x | x | x
COc1ccccc1Nc1nc(N)nc(CSC(=S)N2CCCCC2C)n1 (stereo not drawn) | i | i | i | -7.8* | i | x | x | x | x | i | i | TRPC4 sel inh 2=i;TRPC4 spec=i;HEK293 MPD ctr 2-1=i;HEK293 MPD ctr-1=i
CCOc1ccc2nc(COC(=O)c3cccc([N+](=O)[O-])c3)c(C(C)=O)[n+]([O-])c2c1 | i | i | i | i | i | x | x | x | x | x | x
CC(=O)[C@@]1(O)C(C)CC2C3C=C(C)C4=Cc5c(cnn5-c5ccccc5)C[C@]4(C)C3C(O)C[C@@]21C (stereo partly drawn) | i | i | i | -6.4* | i | i | i | i | i | i | x
CCCCn1c2ccc(F)cc2c2nnc(SCCN3CCOCC3)nc21 | i | i | i | i | i | x | x | x | x | x | x
O=c1c2ccccc2oc2ccc(NCCCN3CCOCC3)cc12 | i | i | i | i | i | x | x | x | x | x | x
CCOc1ccc(NC(=O)C2C(C(=O)O)C3(Cl)C(Cl)=C(Cl)C2(Cl)C3(Cl)Cl)cc1 (stereo not drawn) | i | i | 13* | i | i | 250%* | i | 33%* | i | i | 106%*
CC(=O)c1cccc(Nc2cc(C)nc3ccccc23)c1 | i | i | i | -5.6* | i | -120%* | i | -20%* | 48%* | i | i
O=C(NCCN1CCOCC1)c1cnn2c(-c3ccccc3)cc(-c3ccccc3)nc12 | i | i | i | -7.5* | i | x | x | x | x | i | i | TRPC4 sel inh 2=i;TRPC4 spec=i;HEK293 MPD ctr 2-1=i;HEK293 MPD ctr-1=-130%*
CC(C)NC(=O)c1cnc(Sc2ncc(C(F)(F)F)cc2Cl)n1C | i | i | i | -5.7* | i | i | i | i | i | i | i
CC(C)Cn1nc(NS(=O)(=O)c2cccc3nonc23)c2cc3ccccc3nc21 | i | i | i | i | i | x | x | x | x | x | x
c1ccc(-c2ccc(OCCOCCn3cncn3)cc2)cc1 | i | i | i | i | i | x | x | x | x | x | x
CCOC(=O)c1c(-c2ccccc2)oc2cc(CN(C)C)c(O)c(CN(C)C)c12 | i | i | i | -7.7* | i | x | x | x | x | i | i | TRPC4 sel inh 2=i;TRPC4 spec=i;HEK293 MPD ctr 2-1=270%*;HEK293 MPD ctr-1=i
O=C(O)c1ccc(Cl)c(S(=O)(=O)N(Cc2ccccc2)c2ccc(F)cc2)c1 | i | i | 17* | i | i | 140%* | i | 22%* | i | i | 144%*
Cc1cc(C)c2nc(N3CCC(C(=O)NCc4ccccn4)CC3)sc2c1 | i | i | i | i | i | x | x | x | x | x | x
SMILES | TRPC4 act | TRPC4 inh | TRPC6 activator | TRPC6 inh | TRPC4 PAM | HEK293 MPD ctr-2 | HEK293 MPD ctr 2-2 | TRPC4/MOR mod | TRPC4/MOR inh 2 | TRPC6 inh conf | TRPC6 act conf | others
CCCCNc1c(C(=O)OCC)c(C)nc2c1cnn2CC | i | i | i | i | i | x | x | x | x | x | x
COc1cccc(C2(O)CCN(CC(=O)NCC3CC3)CC2)c1 | i | i | i | i | i | x | x | x | x | x | x
O=C(Cc1ccc([N+](=O)[O-])cc1)NCc1cccnc1 | i | i | i | -5.2* | i | i | i | i | i | i | i
COCCn1nnnc1C(c1cccs1)N1CCCC(C)C1 (stereo not drawn) | i | i | i | i | i | x | x | x | x | x | x
COc1ccc(C(=O)Nc2cc([N+](=O)[O-])ccc2N2CCN(C)CC2)cc1 | i | i | i | -17* | i | -386%* | 111%* | -60%* | 82%* | 86%* | i
S=C(Nc1ccc2[nH]ccc2c1)NC1CCCCC1 | i | i | i | i | i | x | x | x | x | x | x
